Reference: ChEMBL document CHEMBL1151684, “Synthesis and antitumoral activity of novel 3-(2-substituted-1,3,4-oxadiazol-5-yl) and 3-(5-substituted-1,2,4-triazol-3-yl) beta-carboline derivatives” (2008)

System: K562
Assay: Growth inhibition of human K-562 cells after 48 hrs by sulforhodamine B assay
Type: functional
Details: K562, 48 h
Summary of the method: (§1)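 Sulforhodamine B colorimetric assay following the NCI standard protocol, with doxorubicin as positive control. Each compound was tested at four concentrations in 10-fold dilutions (0.25 to 250). GI50, the concentration giving 50% growth reduction versus untreated control cells, was derived from dose–response curves.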

| SMILES | GI50 | LC50 (concentration causing 50% net cell kill) | TGI |
| --- | --- | --- | --- |
| CSc1nnc(-c2cc3c([nH]c4ccccc43)c(-c3ccccc3)n2)o1 | 0.43 µM | 74.7 µM | 10.4 µM |
| COc1ccc(-c2nc(-c3nnc(SC)o3)cc3c2[nH]c2ccccc23)cc1 | 0.18 µM |  | > 100 µM |
| S=c1[nH]nc(-c2cc3c([nH]c4ccccc43)c(-c3ccccc3)n2)o1 | 15.3 µM | > 100 µM | 54.4 µM |
| CSc1nnc(-c2cc3c([nH]c4ccccc43)c(-c3ccc([N+](=O)[O-])cc3)n2)o1 | > 100 µM |  |  |
| COc1cc(-c2nc(-c3nnc(SC)o3)cc3c2[nH]c2ccccc23)ccc1O | 22.6 µM |  | > 100 µM |
| S=c1[nH]nc(-c2cc3c([nH]c4ccccc43)c(-c3ccccc3)n2)[nH]1 | 3.2 µM |  |  |
| Oc1ccc(-c2nc(-c3n[nH]c(=S)o3)cc3c2[nH]c2ccccc23)cc1 | 21.5 µM | > 100 µM | 87 µM |
| O=[N+]([O-])c1cccc(-c2nc(-c3n[nH]c(=S)o3)cc3c2[nH]c2ccccc23)c1 | 11 µM | > 100 µM | 86.7 µM |
| COc1cc(-c2nc(-c3n[nH]c(=S)o3)cc3c2[nH]c2ccccc23)ccc1O | 31.7 µM |  | > 100 µM |

System: MCF7
Assay: Growth inhibition of human MCF7 cells after 48 hrs by sulforhodamine B assay
Type: functional
Details: MCF7, 48 h
Summary of the method: as §1

| SMILES | GI50 | LC50 (concentration killing 50% of cells) | TGI |
| --- | --- | --- | --- |
| CSc1nnc(-c2cc3c([nH]c4ccccc43)c(-c3ccccc3)n2)o1 | 12.2 µM | > 100 µM | 31.3 µM |
| COc1ccc(-c2nc(-c3nnc(SC)o3)cc3c2[nH]c2ccccc23)cc1 | 31.2 µM |  | > 100 µM |
| S=c1[nH]nc(-c2cc3c([nH]c4ccccc43)c(-c3ccccc3)n2)o1 | 25.5 µM |  | > 100 µM |
| CSc1nnc(-c2cc3c([nH]c4ccccc43)c(-c3ccc([N+](=O)[O-])cc3)n2)o1 | > 100 µM |  |  |
| COc1cc(-c2nc(-c3nnc(SC)o3)cc3c2[nH]c2ccccc23)ccc1O | 12.7 µM | 61.2 µM | 28.1 µM |
| S=c1[nH]nc(-c2cc3c([nH]c4ccccc43)c(-c3ccccc3)n2)[nH]1 | > 100 µM |  |  |
| Oc1ccc(-c2nc(-c3n[nH]c(=S)o3)cc3c2[nH]c2ccccc23)cc1 | 88.7 µM |  | > 100 µM |
| O=[N+]([O-])c1cccc(-c2nc(-c3n[nH]c(=S)o3)cc3c2[nH]c2ccccc23)c1 | 27.9 µM |  | > 100 µM |
| COc1cc(-c2nc(-c3n[nH]c(=S)o3)cc3c2[nH]c2ccccc23)ccc1O | 32.2 µM |  | > 100 µM |

System: not listed separately
Assay: Growth inhibition of human NCI-460 cells after 48 hrs by sulforhodamine B assay
Type: functional
Details: NCI-460, 48 h
Summary of the method: as §1

| SMILES | GI50 | LC50 (concentration for 50% net cell kill) | TGI |
| --- | --- | --- | --- |
| CSc1nnc(-c2cc3c([nH]c4ccccc43)c(-c3ccccc3)n2)o1 | 3.42 µM | > 100 µM | 74.7 µM |
| COc1ccc(-c2nc(-c3nnc(SC)o3)cc3c2[nH]c2ccccc23)cc1 | 1.28 µM | > 100 µM | 56.6 µM |
| S=c1[nH]nc(-c2cc3c([nH]c4ccccc43)c(-c3ccccc3)n2)o1 | 20.6 µM |  | > 100 µM |
| CSc1nnc(-c2cc3c([nH]c4ccccc43)c(-c3ccc([N+](=O)[O-])cc3)n2)o1 | > 100 µM |  |  |
| COc1cc(-c2nc(-c3nnc(SC)o3)cc3c2[nH]c2ccccc23)ccc1O | 4.82 µM |  | > 100 µM |
| S=c1[nH]nc(-c2cc3c([nH]c4ccccc43)c(-c3ccccc3)n2)[nH]1 | 6.36 µM |  |  |
| Oc1ccc(-c2nc(-c3n[nH]c(=S)o3)cc3c2[nH]c2ccccc23)cc1 | > 100 µM |  | > 100 µM |
| O=[N+]([O-])c1cccc(-c2nc(-c3n[nH]c(=S)o3)cc3c2[nH]c2ccccc23)c1 | 73.4 µM |  | > 100 µM |
| COc1cc(-c2nc(-c3n[nH]c(=S)o3)cc3c2[nH]c2ccccc23)ccc1O | 89.3 µM |  | > 100 µM |

System: 786-0
Assay: Growth inhibition of human 786-0 cells after 48 hrs by sulforhodamine B assay
Type: functional
Details: 786-0, 48 h
Summary of the method: as §1

| SMILES | GI50 | TGI |
| --- | --- | --- |
| CSc1nnc(-c2cc3c([nH]c4ccccc43)c(-c3ccccc3)n2)o1 | 32 µM | > 100 µM |
| COc1ccc(-c2nc(-c3nnc(SC)o3)cc3c2[nH]c2ccccc23)cc1 | > 100 µM | > 100 µM |
| S=c1[nH]nc(-c2cc3c([nH]c4ccccc43)c(-c3ccccc3)n2)o1 | 27.9 µM | > 100 µM |
| CSc1nnc(-c2cc3c([nH]c4ccccc43)c(-c3ccc([N+](=O)[O-])cc3)n2)o1 | > 100 µM |  |
| COc1cc(-c2nc(-c3nnc(SC)o3)cc3c2[nH]c2ccccc23)ccc1O | 15.3 µM | 36.3 µM |
| S=c1[nH]nc(-c2cc3c([nH]c4ccccc43)c(-c3ccccc3)n2)[nH]1 | 7.56 µM |  |
| Oc1ccc(-c2nc(-c3n[nH]c(=S)o3)cc3c2[nH]c2ccccc23)cc1 | 94.9 µM | > 100 µM |
| O=[N+]([O-])c1cccc(-c2nc(-c3n[nH]c(=S)o3)cc3c2[nH]c2ccccc23)c1 | 32.4 µM | > 100 µM |
| COc1cc(-c2nc(-c3n[nH]c(=S)o3)cc3c2[nH]c2ccccc23)ccc1O | 22.4 µM | > 100 µM |

Same assay, conditions: 786-0, 48 h, read-out: LC50 (the source's name)

| SMILES | CC50 |
| --- | --- |
| COc1cc(-c2nc(-c3nnc(SC)o3)cc3c2[nH]c2ccccc23)ccc1O | > 100 µM |

System: HT-29
Assay: Growth inhibition of human HT-29 cells after 48 hrs by sulforhodamine B assay
Type: functional
Details: HT-29, 48 h
Summary of the method: as §1

| SMILES | GI50 | TGI | LC50 (concentration killing 50% of the cells present at the start) |
| --- | --- | --- | --- |
| CSc1nnc(-c2cc3c([nH]c4ccccc43)c(-c3ccccc3)n2)o1 | 16.2 µM | > 100 µM |  |
| COc1ccc(-c2nc(-c3nnc(SC)o3)cc3c2[nH]c2ccccc23)cc1 | > 100 µM | > 100 µM |  |
| S=c1[nH]nc(-c2cc3c([nH]c4ccccc43)c(-c3ccccc3)n2)o1 | 25.5 µM | > 100 µM |  |
| CSc1nnc(-c2cc3c([nH]c4ccccc43)c(-c3ccc([N+](=O)[O-])cc3)n2)o1 | > 100 µM |  |  |
| COc1cc(-c2nc(-c3nnc(SC)o3)cc3c2[nH]c2ccccc23)ccc1O | 7.31 µM | 39.4 µM | > 100 µM |
| S=c1[nH]nc(-c2cc3c([nH]c4ccccc43)c(-c3ccccc3)n2)[nH]1 | 35.5 µM |  |  |
| Oc1ccc(-c2nc(-c3n[nH]c(=S)o3)cc3c2[nH]c2ccccc23)cc1 | > 100 µM | > 100 µM |  |
| O=[N+]([O-])c1cccc(-c2nc(-c3n[nH]c(=S)o3)cc3c2[nH]c2ccccc23)c1 | 27.9 µM | > 100 µM |  |
| COc1cc(-c2nc(-c3n[nH]c(=S)o3)cc3c2[nH]c2ccccc23)ccc1O | 17.3 µM | > 100 µM |  |

System: not listed separately
Assay: Growth inhibition of human PCO3 cells after 48 hrs by sulforhodamine B assay
Type: functional
Details: PCO3, 48 h
Summary of the method: as §1

| SMILES | GI50 | LC50 (concentration killing 50% of cells) | TGI |
| --- | --- | --- | --- |
| CSc1nnc(-c2cc3c([nH]c4ccccc43)c(-c3ccccc3)n2)o1 | 23.6 µM | > 100 µM | 86.6 µM |
| COc1ccc(-c2nc(-c3nnc(SC)o3)cc3c2[nH]c2ccccc23)cc1 | > 100 µM |  | > 100 µM |
| S=c1[nH]nc(-c2cc3c([nH]c4ccccc43)c(-c3ccccc3)n2)o1 | 25.5 µM |  | > 100 µM |
| CSc1nnc(-c2cc3c([nH]c4ccccc43)c(-c3ccc([N+](=O)[O-])cc3)n2)o1 | > 100 µM |  |  |
| COc1cc(-c2nc(-c3nnc(SC)o3)cc3c2[nH]c2ccccc23)ccc1O | 7.53 µM | > 100 µM | 39.4 µM |
| S=c1[nH]nc(-c2cc3c([nH]c4ccccc43)c(-c3ccccc3)n2)[nH]1 | 4.11 µM |  |  |
| Oc1ccc(-c2nc(-c3n[nH]c(=S)o3)cc3c2[nH]c2ccccc23)cc1 | 81.1 µM |  | > 100 µM |
| O=[N+]([O-])c1cccc(-c2nc(-c3n[nH]c(=S)o3)cc3c2[nH]c2ccccc23)c1 | 12.2 µM | > 100 µM | 35.7 µM |
| COc1cc(-c2nc(-c3n[nH]c(=S)o3)cc3c2[nH]c2ccccc23)ccc1O | 25.9 µM | > 100 µM | 97.3 µM |

System: OVCAR
Assay: Growth inhibition of human OVCAR cells after 48 hrs by sulforhodamine B assay
Type: functional
Details: not given
Summary of the method: as §1

| SMILES | GI50 | LC50 (concentration killing 50% of the cells, NCI protocol) | TGI |
| --- | --- | --- | --- |
| CSc1nnc(-c2cc3c([nH]c4ccccc43)c(-c3ccccc3)n2)o1 | 0.01 µM | 1600 nM | 0.1 µM |
| COc1ccc(-c2nc(-c3nnc(SC)o3)cc3c2[nH]c2ccccc23)cc1 | 2.13 µM |  | > 100 µM |
| S=c1[nH]nc(-c2cc3c([nH]c4ccccc43)c(-c3ccccc3)n2)o1 | 31.8 µM |  | > 100 µM |
| CSc1nnc(-c2cc3c([nH]c4ccccc43)c(-c3ccc([N+](=O)[O-])cc3)n2)o1 | > 100 µM |  |  |
| COc1cc(-c2nc(-c3nnc(SC)o3)cc3c2[nH]c2ccccc23)ccc1O | 16.4 µM |  | 59.8 µM |
| S=c1[nH]nc(-c2cc3c([nH]c4ccccc43)c(-c3ccccc3)n2)[nH]1 | 64.9 µM |  |  |
| Oc1ccc(-c2nc(-c3n[nH]c(=S)o3)cc3c2[nH]c2ccccc23)cc1 | > 100 µM |  | > 100 µM |
| O=[N+]([O-])c1cccc(-c2nc(-c3n[nH]c(=S)o3)cc3c2[nH]c2ccccc23)c1 | 22.3 µM |  | > 100 µM |
| COc1cc(-c2nc(-c3n[nH]c(=S)o3)cc3c2[nH]c2ccccc23)ccc1O | 5.87 µM |  | > 100 µM |

System: UACC-62
Assay: Growth inhibition of human UACC-62 cells after 48 hrs by sulforhodamine B assay
Type: functional
Details: UACC-62, 48 h
Summary of the method: as §1

| SMILES | GI50 | TGI | LC50 (concentration killing 50% of cells, NCI protocol) |
| --- | --- | --- | --- |
| CSc1nnc(-c2cc3c([nH]c4ccccc43)c(-c3ccccc3)n2)o1 | 99.5 µM | > 100 µM |  |
| COc1ccc(-c2nc(-c3nnc(SC)o3)cc3c2[nH]c2ccccc23)cc1 | 29.1 µM | > 100 µM |  |
| S=c1[nH]nc(-c2cc3c([nH]c4ccccc43)c(-c3ccccc3)n2)o1 | > 100 µM | > 100 µM |  |
| CSc1nnc(-c2cc3c([nH]c4ccccc43)c(-c3ccc([N+](=O)[O-])cc3)n2)o1 | > 100 µM |  |  |
| COc1cc(-c2nc(-c3nnc(SC)o3)cc3c2[nH]c2ccccc23)ccc1O | 17.8 µM | 48.6 µM | > 100 µM |
| S=c1[nH]nc(-c2cc3c([nH]c4ccccc43)c(-c3ccccc3)n2)[nH]1 | 6.36 µM |  |  |
| Oc1ccc(-c2nc(-c3n[nH]c(=S)o3)cc3c2[nH]c2ccccc23)cc1 | > 100 µM | > 100 µM |  |
| O=[N+]([O-])c1cccc(-c2nc(-c3n[nH]c(=S)o3)cc3c2[nH]c2ccccc23)c1 | 24.1 µM | > 100 µM |  |
| COc1cc(-c2nc(-c3n[nH]c(=S)o3)cc3c2[nH]c2ccccc23)ccc1O | 17.3 µM | 47.9 µM | > 100 µM |
